Source: PubChem BioAssay
Tb MetRS inh – T. brucei MetRS inhibitors, primary screen, biochemical, luminescence | AID 624268, 2012 | methionyl-tRNA synthetase (Trypanosoma brucei brucei) | inhibition, % at 11.9 µM | purified T. brucei MetRS, ATP depletion, Kinase-Glo luminescence | 360,000 tested, 0.4% active;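 active = inhibition above a per-plate cutoff of the control wells' mean inhibition plus 3 SD, cut at about 5.5% in these data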;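 note: 0% = DMSO wells median and 100% = median of wells with control inhibitor compound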
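Material: parasite MetRS enzyme / Replication: singlicate, one well per compound / Signal: luminescence of leftover ATP / Schedule: 2 h aminoacylation at 25 °C after 15 min preincubation / Medium: HEPES-MgCl2-KCl buffer plus DTT, spermine, BSA, pyrophosphatase / Doses: 11.9 µM single point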
ADAM10 inh – human ADAM10 inhibitors, primary screen, biochemical, QFRET, HTS; Disintegrin and metalloproteinase domain-containing protein 10 (Homo sapiens), O14672; recombinant ADAM10, EDANS/DABCYL FRET peptide cleavage, 3 h; inhibition, % at 7 µM; 370,000 tested, 0.62% active; AID 720582, 2013;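 active = inhibition above a per-campaign cutoff equal to the mean of compounds falling between control-based bounds plus 3 SD, cut at about 20% in these data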;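 note: 0% = DMSO wells while the 100% control is not disclosed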
PLC-beta3 inh – human PLC-beta3 inhibitors, primary screen, biochemical, fluorescence. inhibition, % at 12.2 µM. Purified PLC-beta3, fluorogenic substrate. AID 720704, 2013. 1-phosphatidylinositol 4,5-bisphosphate phosphodiesterase beta-3 (Homo sapiens), Q01970. 370,000 tested, 0.18% active; in the data active = inhibition above about 11%;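 note: 0% = median of compound wells on plate and 100% = full blocker control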
PLCg1 inh – PLC-gamma1 enzyme inhibitors, primary screen, biochemical, fluorescence, purified enzyme; fluorogenic substrate; 1-phosphatidylinositol 4,5-bisphosphate phosphodiesterase gamma-1 (Homo sapiens), P19174; AID 720700, 2013; inhibition, % at 12.2 µM; 370,000 tested, 0.84% active; in the data active = inhibition above about 9.5%
ADAM17 inh – ADAM17 inhibitors, primary screen, biochemical, QFRET; Disintegrin and metalloproteinase domain-containing protein 17 (Homo sapiens), P78536; recombinant ADAM17, EDANS/DABCYL FRET peptide cleavage; inhibition, % at 6.95 µM; 370,000 tested, 0.83% active; AID 720648, 2013;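 active = inhibition above the mean of compounds lying between control limits plus 3 SD, set per campaign, cut at about 8.5% in these data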;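 note: 0% = DMSO-only wells as the low control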
ADAM10 confirm – human ADAM10 inhibitors, confirmation, biochemical, QFRET, triplicate; 2,100 tested, 1% active; shares compounds with ADAM10 inh; inhibition, % at 6.95 µM; ADAM10 QFRET peptide cleavage, EDANS fluorescence; AID 743208, 2013;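 active = inhibition above about 20% chosen separately for each screening run, limit read from the data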;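 note: 0% = DMSO wells and 100% = marimastat wells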
ADAM17 ctr – ADAM17 inhibitors, counter-screen for ADAM10 exosite inhibitor project, biochemical, QFRET, high throughput. shares compounds with ADAM10 inh. ADAM17 QFRET peptide cleavage, EDANS fluorescence. inhibition, % at 6.95 µM. 2,100 tested, 0.5% active. AID 743214, 2013;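 active = mean triplicate inhibition above the solvent-only control wells' mean plus 3 SD, cut at about 12% in these data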;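 note: 0% = DMSO wells and 100% = marimastat wells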
ADAM10 counter – ADAM10 inhibitors, counter-screen for ADAM17 exosite inhibitor project, biochemical, FRET, human ADAM10; shares compounds with ADAM17 inh; recombinant ADAM10, EDANS/DABCYL FRET peptide cleavage, 3 h; inhibition, % at 6.95 µM; 2,900 tested, 47% active; AID 743256, 2014;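 active = mean inhibition over the triplicate runs exceeds the activity threshold set in the earlier primary screen, cut at about 20% in these data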;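 note: 0% = DMSO wells and 100% = marimastat wells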
ADAM17 confirm – ADAM17 inhibitors, hit retest, confirmation, biochemical, QFRET peptide cleavage. inhibition, % at 6.95 µM. shares compounds with ADAM17 inh. recombinant ADAM17, EDANS/DABCYL QFRET peptide cleavage. 2,900 tested, 65% active;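 active = mean inhibition across replicates above the hit cutoff set in the primary screen, cut at about 8.5% in these data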;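 note: 0% = DMSO wells and 100% = marimastat wells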
An asterisk follows results filed as active; nt = no result given. Sampled rows, rich in hits. Any-hit rate of the full collection: about 2.3%.

SMILES	Tb MetRS inh	ADAM10 inh	PLC-beta3 inh	PLCg1 inh	ADAM17 inh	ADAM10 confirm	ADAM17 ctr	ADAM10 counter	ADAM17 confirm
CCOc1ccc(CCN2C(=S)N([C@@H](Cc3ccc(O)cc3)CN3CCC[C@@H]3CN3C(=S)NC[C@@H]3CC(C)C)C[C@@H]2Cc2ccc(O)cc2)cc1	-0.6	23.0*	3.6	2.7	9.8*	11.3	2.9	47.3*	24.1*
O=C(CSc1nnc(-c2ccccc2F)o1)N1CCNC1=O	-0.6	-7.4	0.0	0.6	-4.4	nt	nt	nt	nt
O=C(O)CCC(=O)Nc1cc(C(F)(F)F)cc(C(F)(F)F)c1	-0.6	4.2	-4.2	-2.1	-0.1	nt	nt	nt	nt
Cc1noc(NS(=O)(=O)c2ccc(NC(=O)c3ccccc3NS(=O)(=O)c3ccc(F)cc3)cc2)c1C	-0.1	-43.1	-37.5	-26.7	-11.3	nt	nt	nt	nt
CC(C)(C)c1ccc(S(=O)(=O)N2CCN(C(=O)C3=COCCO3)CC2)cc1	-0.2	-0.1	-4.9	-0.9	-1.2	nt	nt	nt	nt
CCC[C@H]1CN(c2ccc(Br)cc2)C(=O)[C@@H]1CC(=O)Nc1ccccc1	-1.3	24.3*	5.4	5.1	18.2*	0.1	0.4	19.8*	4.3
O=C(Nc1cc(Oc2ccccc2)cc([N+](=O)[O-])c1)C12CC3CC(C1)CC(n1cnc(Cl)n1)(C3)C2	-0.6	21.9*	8.8	5.7	9.7*	8.2	2.9	28.4*	11.2*
Cc1ccc(S(=O)(=O)N(CC(=O)N=Nc2c(O)[nH]c3ccccc23)c2ccc(C)c(C)c2)cc1	-1.3	22.6*	8.0	8.5	8.9*	8.4	2.8	26.3*	17.6*
O=C(Nc1cccc(Cl)c1)N1CCN2C(=O)c3ccccc3C12c1ccccc1 (configuration not stated)	-0.8	22.5*	10.0	6.1	11.1*	3.4	1.3	20.4*	11.5*
C=CCC[C@H](Cc1ccc(F)cc1)C(=O)OC[C@H](Cc1c[nH]c2ccccc12)NC(=O)[C@H](CC=C)CC(=O)NCCO	-0.4	24.5*	1.7	6.8	9.4*	3.7	0.6	43.3*	22.5*
Cc1ccc(NC(=S)NNC(=S)Nc2cccc(C(F)(F)F)c2)cc1	0.0	9.9	-0.8	6.0	0.9	nt	nt	nt	nt
C[C@H](NC(=O)c1nc[nH]c1C(=O)NCc1ccc(CNC(=O)OC(C)(C)C)cc1)c1ccccc1	-0.3	54.4*	3.1	7.6	25.4*	3.2	0.9	29.2*	16.4*
CC(C)(C)C1CCc2nc(NC(=O)Cc3cn4ccsc4n3)sc2C1 (configuration not stated)	-0.4	22.6*	4.4	4.5	19.5*	3.0	1.5	21.1*	9.7*
COc1ccc(S(=O)(=O)N2CCCCC2)cc1NC(=O)c1cncc(Br)c1	-0.4	-0.8	0.8	1.5	-0.1	nt	nt	nt	nt
